Tests used:
Format in all cases: functional
[1] = Antagonist activity at guinea pig H2R-Gsalpha fusion protein expressed in sf9 cells by GTPase assay; conditions: Cavia porcellus
Outline: (§1)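 Inhibition of histamine-stimulated high-affinity GTP hydrolysis in Sf9 membranes expressing hH2R-Gsα or gpH2R-Gsα fusion proteins. KB came from non-linear curve fitting. Means SD of three experiments.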

[2] = Ratio of antagonist activity at human H2R-Gsalpha fusion protein to guinea pig H2R-Gsalpha fusion protein expressed in sf9 cells
[3] = Antagonist activity at human H2R-Gsalpha fusion protein expressed in sf9 cells by GTPase assay; outline: as §1
[4] = molecular target: Histamine H1 receptor (Homo sapiens) (UniProt P35367); test: Antagonist activity at human recombinant H1R expressed in sf9 cells assessed as inhibition of histamine-stimulated GTP hydrolysis
Histamine H2 receptor [5] = molecular target: T1, Histamine H2 receptor (Homo sapiens, UniProt P25021); test: Binding affinity to human H2R expressed in sf9 cells by adenylyl cyclase assay
[6] = molecular target: Histamine H2 receptor (Cavia porcellus) (UniProt P47747); test: Binding affinity to guinea pig H2R expressed in sf9 cells by adenylyl cyclase assay
Histamine H2 receptor [7] = molecular target: T1, Histamine H2 receptor; test: Agonist activity at human H2R
Outline: (§2)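 GTPase activity in Sf9 insect cell membranes expressing hH2R-GsαS or gpH2R-GsαS fusion proteins. Curves were fitted by non-linear regression. Means SD of three experiments.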

Histamine H2 receptor [8] = molecular target: Histamine H2 receptor (Cavia porcellus, UniProt P47747); test: Agonist activity at guinea pig H2R; outline: as §2
Histamine H2 receptor [9] = molecular target: T1, Histamine H2 receptor; test: Agonist activity at human H2R relative to histamine; outline: as §2
[10] = molecular target: Histamine H2 receptor (Cavia porcellus) (UniProt P47747); test: Agonist activity at guinea pig H2R relative to histamine; outline: as §2

Sequence of Histamine H2 receptor (Cavia porcellus) (P47747 whole entry): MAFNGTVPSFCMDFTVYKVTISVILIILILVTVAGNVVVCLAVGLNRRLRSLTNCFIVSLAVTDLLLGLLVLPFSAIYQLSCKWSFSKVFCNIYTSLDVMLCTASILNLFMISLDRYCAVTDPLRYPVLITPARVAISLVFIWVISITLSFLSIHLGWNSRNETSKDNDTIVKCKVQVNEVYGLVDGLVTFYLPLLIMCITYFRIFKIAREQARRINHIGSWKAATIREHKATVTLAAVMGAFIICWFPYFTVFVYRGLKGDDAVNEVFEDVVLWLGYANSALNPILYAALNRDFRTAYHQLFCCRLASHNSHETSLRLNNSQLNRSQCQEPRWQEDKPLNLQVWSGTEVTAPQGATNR
T1 sequence (P25021 whole entry): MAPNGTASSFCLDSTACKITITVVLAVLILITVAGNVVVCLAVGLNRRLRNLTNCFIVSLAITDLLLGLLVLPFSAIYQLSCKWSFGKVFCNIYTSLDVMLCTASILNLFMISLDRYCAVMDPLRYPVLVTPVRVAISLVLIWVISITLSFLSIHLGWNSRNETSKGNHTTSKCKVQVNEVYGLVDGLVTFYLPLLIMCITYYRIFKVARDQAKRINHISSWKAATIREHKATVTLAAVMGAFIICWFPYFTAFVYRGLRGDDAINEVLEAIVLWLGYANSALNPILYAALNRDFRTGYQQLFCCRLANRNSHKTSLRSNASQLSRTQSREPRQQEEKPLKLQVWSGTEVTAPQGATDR
Sequence of Histamine H1 receptor (Homo sapiens) (P35367 whole entry): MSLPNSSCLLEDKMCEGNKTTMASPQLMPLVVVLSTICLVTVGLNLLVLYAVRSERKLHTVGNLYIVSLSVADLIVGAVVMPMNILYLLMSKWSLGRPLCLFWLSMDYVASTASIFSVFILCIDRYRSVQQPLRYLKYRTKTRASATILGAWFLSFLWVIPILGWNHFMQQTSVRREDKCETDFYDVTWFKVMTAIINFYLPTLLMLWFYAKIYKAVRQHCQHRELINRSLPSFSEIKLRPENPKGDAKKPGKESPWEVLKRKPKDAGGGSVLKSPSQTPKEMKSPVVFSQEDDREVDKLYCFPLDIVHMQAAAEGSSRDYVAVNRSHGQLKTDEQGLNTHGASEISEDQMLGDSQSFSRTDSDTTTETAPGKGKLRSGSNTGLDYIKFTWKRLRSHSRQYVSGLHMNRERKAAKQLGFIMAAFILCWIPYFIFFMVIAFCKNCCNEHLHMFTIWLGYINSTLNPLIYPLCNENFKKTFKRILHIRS
Sequence of Histamine H2 receptor (Cavia porcellus, UniProt P47747) (P47747 whole entry): as the sequence (P47747 whole entry) above

Structure (SMILES) | Kb [4] | Kb (Histamine H2 receptor [5]) | Kb [6] | EC50 (Histamine H2 receptor [7]) | EC50 (Histamine H2 receptor [8]) | Activity (Histamine H2 receptor [5]; filed as partial agonist) | Activity ([6]; filed as partial agonist) | Efficacy (Histamine H2 receptor [9]) | Efficacy [10] | Kb [1] | Ratio [2] | Kb [3]
N#CN/C(=N\CCN)NCCCOc1cccc(CN2CCCCC2)c1 | > 30000 nM | – | – | – | – | – | – | – | – | 2300 nM | 4.04 | 9300 nM
NCCCOc1cccc(CN2CCCCC2)c1 | > 30000 nM | – | – | – | – | – | – | – | – | 6800 nM | 2.2 | 15000 nM
N#CN/C(=N\CCCCCCN)NCCCOc1cccc(CN2CCCCC2)c1 | > 30000 nM | 2500 nM | 33 nM | – | – | – | – | – | – | 75 nM | 24 | 1800 nM
N#CN/C(=N\CCNC(=O)c1ccc(N)cc1)NCCCOc1cccc(CN2CCCCC2)c1.O=C(O)C(=O)O [AMINOPOTENTIDINE OXALATE] | – | – | – | – | – | – | – | – | – | 280 nM | 0.79 | 220 nM

The next lines start with results.

Kb [4] | Kb (Histamine H2 receptor [5]) | Kb [6] | EC50 (Histamine H2 receptor [7]) | EC50 (Histamine H2 receptor [8]) | Activity (Histamine H2 receptor [5]; filed as partial agonist) | Activity ([6]; filed as partial agonist) | Efficacy (Histamine H2 receptor [9]) | Efficacy [10] | Structure (SMILES) | Kb [1] | Ratio [2] | Kb [3]
– | – | – | 160 nM | 90 nM | – | – | – | – | CC1(C)C(=CC=CC=CC2=[N+](CCCCS(=O)(=O)[O-])c3ccccc3C2(C)C)N(CCCCCC(=O)NCCN=C(NC#N)NCCCOc2cccc(CN3CCCCC3)c2)c2ccccc21 | – | – | –
> 30000 nM | – | – | – | – | – | – | – | – | O=C(CCCCCNC(=O)COc1ccc(/C=C/C2=[N+]3C(=Cc4ccc(-c5ccc[nH]5)n4[B-]3(F)F)C=C2)cc1)NCCCOc1cccc(CN2CCCCC2)c1 | 150 nM | 4.27 | 640 nM
> 30000 nM | – | – | – | – | – | – | – | – | N#CN/C(=N\CCCCCCNC(=O)CCCCCNC(=O)COc1ccc(/C=C/C2=[N+]3C(=Cc4ccc(-c5ccc[nH]5)n4[B-]3(F)F)C=C2)cc1)NCCCOc1cccc(CN2CCCCC2)c1 | 190 nM | 1.37 | 260 nM
> 30000 nM | – | – | – | – | Partial agonist | Partial agonist | 58% | 65% | CC1(C)C(/C=C/C=C/C=C2/N(CCCCCC(=O)NCC/N=C(\NC#N)NCCCOc3cccc(CN4CCCCC4)c3)c3ccccc3C2(C)C)=[N+](CCCCS(=O)(=O)[O-])c2ccccc21 | 58 nM | 0.81 | 47 nM
